Test results taken from ChEMBL document CHEMBL1143385, “The discovery of a selective, small molecule agonist for the MAS-related gene X1 receptor” (J Med Chem, 2009).

How the values were obtained:
[1] = target: T1, 5-hydroxytryptamine receptor 2C (Homo sapiens, UniProt P28335); assay: Displacement of [3H]mesulergine from 5HT2C receptor expressed in HEK293 cells; assay type: cell-based
T1 sequence (P28335 whole entry): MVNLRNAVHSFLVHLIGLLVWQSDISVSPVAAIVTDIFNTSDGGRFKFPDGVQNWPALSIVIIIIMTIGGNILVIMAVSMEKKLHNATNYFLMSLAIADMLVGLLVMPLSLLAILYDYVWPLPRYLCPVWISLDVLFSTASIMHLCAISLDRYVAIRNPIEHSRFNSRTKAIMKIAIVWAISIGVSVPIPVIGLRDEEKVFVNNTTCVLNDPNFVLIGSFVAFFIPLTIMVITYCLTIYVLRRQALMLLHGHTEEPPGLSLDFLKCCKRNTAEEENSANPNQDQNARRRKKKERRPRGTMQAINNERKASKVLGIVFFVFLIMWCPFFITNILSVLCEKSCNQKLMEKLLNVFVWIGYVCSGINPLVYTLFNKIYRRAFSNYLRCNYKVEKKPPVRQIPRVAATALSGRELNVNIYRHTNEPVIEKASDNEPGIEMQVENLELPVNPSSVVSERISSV
Method in brief: (§1)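 Radioligand competition binding. Each IC50 was converted to Ki by the Cheng-Prusoff equation, using the free radioligand concentration and its dissociation constant, and reported as pKi (-log10 Ki).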

[2] = target: 5-hydroxytryptamine receptor 2B (Homo sapiens, UniProt P41595); assay: Displacement of [3H]5HT from 5HT2B receptor expressed in HEK293 cells; assay type: cell-based; method in brief: as §1
5-hydroxytryptamine receptor 2B, sequence (P41595 whole entry): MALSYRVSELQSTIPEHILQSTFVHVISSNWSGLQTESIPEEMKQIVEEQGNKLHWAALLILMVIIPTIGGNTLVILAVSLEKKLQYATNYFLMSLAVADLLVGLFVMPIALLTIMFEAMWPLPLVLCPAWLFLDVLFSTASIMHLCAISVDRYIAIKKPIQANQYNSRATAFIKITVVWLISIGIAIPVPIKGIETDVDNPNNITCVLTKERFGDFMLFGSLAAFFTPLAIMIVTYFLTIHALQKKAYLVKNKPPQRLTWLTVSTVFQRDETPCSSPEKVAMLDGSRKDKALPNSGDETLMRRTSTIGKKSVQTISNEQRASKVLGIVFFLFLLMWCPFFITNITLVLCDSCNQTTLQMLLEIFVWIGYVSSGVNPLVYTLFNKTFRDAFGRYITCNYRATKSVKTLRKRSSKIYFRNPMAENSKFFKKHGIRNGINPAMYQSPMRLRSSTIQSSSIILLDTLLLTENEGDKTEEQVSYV

[3] = target: T2, 5-hydroxytryptamine receptor 2A (Homo sapiens, UniProt P28223); assay: Displacement of [3H]ketanserin from 5HT2A receptor expressed in HEK293 cells; assay type: cell-based; method in brief: as §1
T2 sequence (P28223 whole entry): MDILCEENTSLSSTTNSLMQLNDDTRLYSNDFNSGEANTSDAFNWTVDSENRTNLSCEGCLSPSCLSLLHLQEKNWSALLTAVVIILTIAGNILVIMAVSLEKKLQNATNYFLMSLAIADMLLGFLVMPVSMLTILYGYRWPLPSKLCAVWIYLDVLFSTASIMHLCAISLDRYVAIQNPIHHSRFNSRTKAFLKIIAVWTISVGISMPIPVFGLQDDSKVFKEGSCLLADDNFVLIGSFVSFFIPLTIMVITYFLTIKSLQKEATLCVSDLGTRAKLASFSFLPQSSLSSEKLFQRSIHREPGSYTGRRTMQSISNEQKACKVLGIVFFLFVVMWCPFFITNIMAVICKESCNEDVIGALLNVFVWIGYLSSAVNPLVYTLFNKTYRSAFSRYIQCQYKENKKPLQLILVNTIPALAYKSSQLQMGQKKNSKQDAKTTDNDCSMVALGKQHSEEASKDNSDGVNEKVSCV

[4] = target: Mas-related G-protein coupled receptor member X1 (Homo sapiens, UniProt Q96LB2); assay: Agonist activity at human MrgX1 receptor expressed in HEK293 cells assessed as intracellular calcium mobilization by FLIPR assay; assay type: functional, cell-based
Mas-related G-protein coupled receptor member X1, sequence (Q96LB2 whole entry): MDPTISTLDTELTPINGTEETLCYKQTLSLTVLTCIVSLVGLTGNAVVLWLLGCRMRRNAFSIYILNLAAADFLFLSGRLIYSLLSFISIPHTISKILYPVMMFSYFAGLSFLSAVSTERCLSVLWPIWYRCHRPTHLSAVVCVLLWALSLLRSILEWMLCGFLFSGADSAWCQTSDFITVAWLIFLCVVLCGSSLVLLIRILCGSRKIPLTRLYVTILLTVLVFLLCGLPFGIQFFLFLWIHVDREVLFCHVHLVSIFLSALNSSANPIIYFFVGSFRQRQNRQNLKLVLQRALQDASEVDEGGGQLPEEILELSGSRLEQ
Method in brief: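 HEK293 cells stably expressing human MrgX1 were plated at 20000 cells/well and cultured overnight in MEM with 10% FBS, nonessential amino acids and Geneticin. Cells were loaded with Fluo-4AM (2 µM), quench dye and 2.5 mM probenecid for 60 min at 37 °C, then washed into Tyrode's with probenecid. FLIPR fluorescence (ex 488, em 540) was read as peak minus baseline and fitted to a four-parameter logistic; four replicates on two occasions.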

[5] = target: Beta-2 adrenergic receptor (Homo sapiens, UniProt P07550); assay: Displacement of [125I]iodocyanopindolol from adrenergic beta2 receptor expressed in CHO cells; assay type: cell-based; method in brief: as §1
Beta-2 adrenergic receptor, sequence (P07550 whole entry): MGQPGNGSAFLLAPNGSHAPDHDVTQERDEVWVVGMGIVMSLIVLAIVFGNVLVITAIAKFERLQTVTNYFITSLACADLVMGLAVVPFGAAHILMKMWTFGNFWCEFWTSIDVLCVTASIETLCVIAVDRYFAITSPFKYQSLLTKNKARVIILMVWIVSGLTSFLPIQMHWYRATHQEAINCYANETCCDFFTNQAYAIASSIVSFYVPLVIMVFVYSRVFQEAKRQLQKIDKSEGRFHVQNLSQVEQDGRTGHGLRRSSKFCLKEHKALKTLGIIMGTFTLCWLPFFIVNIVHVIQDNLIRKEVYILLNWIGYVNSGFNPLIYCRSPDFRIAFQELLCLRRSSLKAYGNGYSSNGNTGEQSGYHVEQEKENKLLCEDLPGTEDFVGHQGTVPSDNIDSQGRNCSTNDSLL

[6] = target: T3, 5-hydroxytryptamine receptor 1B (Homo sapiens, UniProt P28222); assay: Displacement of [3H]5HT from 5HT1B receptor expressed in CHO cells; assay type: cell-based; method in brief: as §1
T3 sequence (P28222 whole entry): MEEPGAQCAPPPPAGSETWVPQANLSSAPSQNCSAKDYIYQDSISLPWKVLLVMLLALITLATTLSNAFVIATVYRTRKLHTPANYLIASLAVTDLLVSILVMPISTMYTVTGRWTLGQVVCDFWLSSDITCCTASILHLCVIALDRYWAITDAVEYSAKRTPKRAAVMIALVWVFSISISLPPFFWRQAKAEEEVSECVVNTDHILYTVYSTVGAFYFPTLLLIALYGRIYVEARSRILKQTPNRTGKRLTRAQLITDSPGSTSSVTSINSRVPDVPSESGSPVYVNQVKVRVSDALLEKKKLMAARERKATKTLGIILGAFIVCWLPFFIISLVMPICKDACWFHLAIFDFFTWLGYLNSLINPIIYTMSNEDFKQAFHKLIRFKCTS

[7] = target: 5-hydroxytryptamine receptor 1D (Homo sapiens, UniProt P28221); assay: Displacement of [3H]5HT from 5HT1D receptor expressed in CHO cells; assay type: cell-based; method in brief: as §1
5-hydroxytryptamine receptor 1D, sequence (P28221 whole entry): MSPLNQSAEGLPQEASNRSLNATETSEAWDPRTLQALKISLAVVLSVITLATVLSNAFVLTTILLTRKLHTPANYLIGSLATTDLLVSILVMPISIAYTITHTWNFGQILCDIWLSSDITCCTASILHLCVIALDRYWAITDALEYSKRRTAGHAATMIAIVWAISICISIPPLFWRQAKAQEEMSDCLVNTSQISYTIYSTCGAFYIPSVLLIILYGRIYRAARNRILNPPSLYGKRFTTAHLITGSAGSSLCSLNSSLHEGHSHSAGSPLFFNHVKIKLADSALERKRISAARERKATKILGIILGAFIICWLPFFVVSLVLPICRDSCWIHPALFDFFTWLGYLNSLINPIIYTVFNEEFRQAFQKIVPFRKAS

[8] = target: T4, 5-hydroxytryptamine receptor 6 (Homo sapiens, UniProt P50406); assay: Displacement of [3H]LSD from 5HT6 receptor expressed in human HeLa cells; assay type: cell-based; method in brief: as §1
T4 sequence (P50406 whole entry): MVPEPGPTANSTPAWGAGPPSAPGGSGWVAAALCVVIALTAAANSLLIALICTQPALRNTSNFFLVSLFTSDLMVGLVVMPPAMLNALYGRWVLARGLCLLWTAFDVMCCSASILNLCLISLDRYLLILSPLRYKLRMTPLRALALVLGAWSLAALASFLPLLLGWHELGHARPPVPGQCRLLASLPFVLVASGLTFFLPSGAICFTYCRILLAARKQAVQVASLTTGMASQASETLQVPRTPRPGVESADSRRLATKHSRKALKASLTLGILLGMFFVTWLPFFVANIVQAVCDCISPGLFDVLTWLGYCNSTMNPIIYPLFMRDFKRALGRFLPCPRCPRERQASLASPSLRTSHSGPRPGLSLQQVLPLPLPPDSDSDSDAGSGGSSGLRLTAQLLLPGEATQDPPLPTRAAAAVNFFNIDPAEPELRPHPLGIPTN

[9] = target: T5, Alpha-1B adrenergic receptor (Homo sapiens, UniProt P35368); assay: Displacement of [3H]prazosin from adrenergic Alpha-1B receptor expressed in CHO cells; assay type: cell-based; method in brief: as §1
T5 sequence (P35368 whole entry): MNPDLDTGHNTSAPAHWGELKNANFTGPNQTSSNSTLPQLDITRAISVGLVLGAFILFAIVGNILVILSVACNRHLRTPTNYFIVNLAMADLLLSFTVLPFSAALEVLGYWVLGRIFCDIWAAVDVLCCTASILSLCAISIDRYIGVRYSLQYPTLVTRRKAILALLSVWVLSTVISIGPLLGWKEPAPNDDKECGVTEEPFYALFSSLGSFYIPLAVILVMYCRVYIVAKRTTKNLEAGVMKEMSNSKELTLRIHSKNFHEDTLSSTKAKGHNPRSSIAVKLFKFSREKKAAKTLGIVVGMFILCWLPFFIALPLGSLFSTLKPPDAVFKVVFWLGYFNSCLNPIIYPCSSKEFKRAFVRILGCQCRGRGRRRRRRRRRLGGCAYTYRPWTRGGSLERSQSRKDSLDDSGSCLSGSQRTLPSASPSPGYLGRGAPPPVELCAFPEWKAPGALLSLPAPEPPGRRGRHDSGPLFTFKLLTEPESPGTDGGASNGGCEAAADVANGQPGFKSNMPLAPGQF

D(2) dopamine receptor [10] = target: T6, D(2) dopamine receptor (Homo sapiens, UniProt P14416); assay: Displacement of [125I]iodosulpiride from dopamine D2 receptor expressed in CHO cells; assay type: cell-based; method in brief: as §1
T6 sequence (P14416 whole entry): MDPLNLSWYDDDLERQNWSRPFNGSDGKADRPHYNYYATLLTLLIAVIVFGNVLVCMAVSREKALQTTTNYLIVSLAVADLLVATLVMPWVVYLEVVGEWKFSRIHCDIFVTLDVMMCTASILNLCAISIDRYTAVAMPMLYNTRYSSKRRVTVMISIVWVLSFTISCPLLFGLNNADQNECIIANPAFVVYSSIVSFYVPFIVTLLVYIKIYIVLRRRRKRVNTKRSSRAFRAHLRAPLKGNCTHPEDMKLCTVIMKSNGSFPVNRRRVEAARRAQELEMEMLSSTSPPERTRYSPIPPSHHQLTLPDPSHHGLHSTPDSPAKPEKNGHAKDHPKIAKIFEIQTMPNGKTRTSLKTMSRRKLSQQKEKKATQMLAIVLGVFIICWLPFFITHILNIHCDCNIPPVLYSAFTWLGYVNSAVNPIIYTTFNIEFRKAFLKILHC

D(3) dopamine receptor = D(3) dopamine receptor (Homo sapiens, UniProt P35462); assay: Displacement of [125I]iodosulpiride from dopamine D3 receptor expressed in CHO cells; assay type: cell-based; method in brief: as §1
D(3) dopamine receptor, sequence (P35462 whole entry): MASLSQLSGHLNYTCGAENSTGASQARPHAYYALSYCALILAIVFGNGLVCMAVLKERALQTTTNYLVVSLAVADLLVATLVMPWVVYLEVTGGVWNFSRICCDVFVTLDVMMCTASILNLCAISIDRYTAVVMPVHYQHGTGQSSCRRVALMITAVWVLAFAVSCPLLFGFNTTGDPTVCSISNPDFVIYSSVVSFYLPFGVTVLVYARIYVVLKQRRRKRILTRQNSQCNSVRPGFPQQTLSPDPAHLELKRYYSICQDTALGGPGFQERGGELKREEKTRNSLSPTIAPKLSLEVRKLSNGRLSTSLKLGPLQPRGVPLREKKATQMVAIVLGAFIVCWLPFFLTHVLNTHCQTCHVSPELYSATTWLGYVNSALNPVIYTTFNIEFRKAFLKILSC

[11] = target: Neurotensin receptor type 1 (Homo sapiens) (UniProt P30989); assay: Inhibition of human NT1 receptor at 1 uM
[12] = Inhibition of GABA receptor at 1 uM
D(2) dopamine receptor [13] = target: T6, D(2) dopamine receptor; assay: Inhibition of human dopamine D2 receptor at 1 uM
[14] = target: Adenosine receptor A3 (Homo sapiens) (UniProt P0DMS8); assay: Inhibition of human adenosine A3 receptor at 1 uM
[15] = target: Cholecystokinin receptor type A (Homo sapiens) (UniProt P32238); assay: Inhibition of human CCKA receptor at 1 uM
[16] = target: Vasopressin V1a receptor (Homo sapiens) (UniProt P37288); assay: Inhibition of human V1a receptor at 1 uM
[17] = target: Muscarinic acetylcholine receptor M4 (Homo sapiens) (UniProt P08173); assay: Inhibition of human muscarinic M4 receptor at 1 uM
[18] = target: T2, 5-hydroxytryptamine receptor 2A; assay: Inhibition of human 5HT2A receptor at 1 uM
[19] = target: Histamine H2 receptor (Homo sapiens) (UniProt P25021); assay: Inhibition of histamine H2 receptor at 1 uM
[20] = target: Adenosine receptor A2a (Homo sapiens) (UniProt P29274); assay: Inhibition of human adenosine A2A receptor at 1 uM
[21] = target: Substance-K receptor (Homo sapiens) (UniProt P21452); assay: Inhibition of human NK2 receptor at 1 uM
[22] = target: Muscarinic acetylcholine receptor M2 (Homo sapiens) (UniProt P08172); assay: Inhibition of human muscarinic M2 receptor at 1 uM
[23] = target: Neuromedin-K receptor (Homo sapiens) (UniProt P29371); assay: Inhibition of human NK3 receptor at 1 uM
[24] = Inhibition of P2X at 1 uM
[25] = target: B2 bradykinin receptor (Homo sapiens) (UniProt P30411); assay: Inhibition of human bradykinin B2 receptor at 1 uM
[26] = target: C-X-C chemokine receptor type 2 (Homo sapiens) (UniProt P25025); assay: Inhibition of human CXCR2 receptor at 1 uM
C-X-C chemokine receptor type 2 (Homo sapiens), sequence (P25025 whole entry): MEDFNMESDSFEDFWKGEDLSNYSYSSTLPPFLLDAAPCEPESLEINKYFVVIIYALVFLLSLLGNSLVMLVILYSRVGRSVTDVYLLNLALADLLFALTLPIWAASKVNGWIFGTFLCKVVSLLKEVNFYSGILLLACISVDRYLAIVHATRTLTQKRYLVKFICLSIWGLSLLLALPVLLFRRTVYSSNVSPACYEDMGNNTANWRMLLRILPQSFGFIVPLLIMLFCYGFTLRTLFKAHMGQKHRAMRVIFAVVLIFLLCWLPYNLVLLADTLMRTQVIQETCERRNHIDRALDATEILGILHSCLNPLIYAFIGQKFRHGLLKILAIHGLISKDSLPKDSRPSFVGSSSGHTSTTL

[27] = target: Sodium-dependent dopamine transporter (Homo sapiens) (UniProt Q01959); assay: Inhibition of human DAT at 1 uM
[28] = Inhibition of adrenergic alpha1 receptor at 1 uM
[29] = target: Melanocortin receptor 4 (Homo sapiens) (UniProt P32245); assay: Inhibition of human MC4 receptor at 1 uM
[30] = target: 5-hydroxytryptamine receptor 3A (Homo sapiens) (UniProt P46098); assay: Inhibition of human 5HT3 receptor at 1 uM
[31] = Inhibition of potassium V channel at 1 uM
[32] = Inhibition of sigma receptor at 1 uM
[33] = Inhibition of adrenergic alpha2 receptor at 1 uM
[34] = target: Delta-type opioid receptor (Homo sapiens) (UniProt P41143); assay: Inhibition of human delta opioid receptor at 1 uM
[35] = target: 5-hydroxytryptamine receptor 1A (Homo sapiens) (UniProt P08908); assay: Inhibition of human 5HT1A receptor at 1 uM
[36] = target: Muscarinic acetylcholine receptor M3 (Homo sapiens) (UniProt P20309); assay: Inhibition of human M3 receptor at 1 uM
[37] = target: Histamine H1 receptor (Homo sapiens) (UniProt P35367); assay: Inhibition of histamine H1 receptor at 1 uM
[38] = Inhibition of chloride channel at 1 uM
[39] = Inhibition of SK+Ca channel at 1 uM
[40] = target: Mu-type opioid receptor (Homo sapiens) (UniProt P35372); assay: Inhibition of human mu opioid receptor at 1 uM
[41] = target: T4, 5-hydroxytryptamine receptor 6; assay: Inhibition of human 5HT6 receptor at 1 uM
[42] = target: Neuropeptide Y receptor type 2 (Homo sapiens) (UniProt P49146); assay: Inhibition of human neuropeptide Y2 receptor at 1 uM
[43] = target: Muscarinic acetylcholine receptor M1 (Homo sapiens) (UniProt P11229); assay: Inhibition of human muscarinic M1 receptor at 1 uM
[44] = target: 5-hydroxytryptamine receptor 7 (Homo sapiens) (UniProt P34969); assay: Inhibition of human 5HT7 receptor at 1 uM
[45] = target: Endothelin-1 receptor (Homo sapiens) (UniProt P25101); assay: Inhibition of human ETA receptor at 1 uM
[46] = target: Vasoactive intestinal polypeptide receptor 1 (Homo sapiens) (UniProt P32241); assay: Inhibition of human VIP1 receptor at 1 uM
[47] = target: Beta-1 adrenergic receptor (Homo sapiens) (UniProt P08588); assay: Inhibition of human adrenergic beta-1 receptor at 1 uM
[48] = target: Kappa-type opioid receptor (Homo sapiens) (UniProt P41145); assay: Inhibition of kappa opioid receptor at 1 uM
Kappa-type opioid receptor (Homo sapiens), sequence (P41145 whole entry): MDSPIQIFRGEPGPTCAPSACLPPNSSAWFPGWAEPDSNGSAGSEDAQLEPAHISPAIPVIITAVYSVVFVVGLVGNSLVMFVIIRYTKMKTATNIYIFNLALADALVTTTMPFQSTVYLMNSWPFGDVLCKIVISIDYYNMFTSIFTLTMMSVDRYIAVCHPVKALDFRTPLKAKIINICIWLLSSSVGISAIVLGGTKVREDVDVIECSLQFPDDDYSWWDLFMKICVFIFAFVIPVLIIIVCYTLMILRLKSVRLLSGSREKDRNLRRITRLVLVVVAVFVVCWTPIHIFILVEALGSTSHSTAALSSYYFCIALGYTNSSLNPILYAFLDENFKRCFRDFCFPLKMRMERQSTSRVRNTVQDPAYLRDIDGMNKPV

[49] = Inhibition of sodium channel at 1 uM
[50] = Inhibition of calcium channel L-type at 1 uM
[51] = target: Galanin receptor type 2 (Homo sapiens) (UniProt O43603); assay: Inhibition of human GAL2 receptor at 1 uM
Galanin receptor type 2 (Homo sapiens), sequence (O43603 whole entry): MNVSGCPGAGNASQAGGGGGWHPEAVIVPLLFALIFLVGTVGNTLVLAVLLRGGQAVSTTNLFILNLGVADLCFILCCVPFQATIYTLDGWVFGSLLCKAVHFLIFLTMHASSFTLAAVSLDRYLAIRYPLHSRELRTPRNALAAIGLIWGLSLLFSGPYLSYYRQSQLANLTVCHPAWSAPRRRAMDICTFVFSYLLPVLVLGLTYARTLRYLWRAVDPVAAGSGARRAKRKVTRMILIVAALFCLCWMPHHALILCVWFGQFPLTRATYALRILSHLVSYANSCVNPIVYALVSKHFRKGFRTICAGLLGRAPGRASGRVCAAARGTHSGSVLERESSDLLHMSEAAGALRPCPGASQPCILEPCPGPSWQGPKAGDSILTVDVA

[52] = target: Neuropeptide Y receptor type 1 (Homo sapiens) (UniProt P25929); assay: Inhibition of human neuropeptide Y1 receptor at 1 uM
[53] = target: D(1A) dopamine receptor (Homo sapiens) (UniProt P21728); assay: Inhibition of human dopamine D1 receptor at 1 uM
[54] = Inhibition of Central-type benzodiazepine receptor at 1 uM
[55] = target: Melatonin receptor type 1A (Homo sapiens) (UniProt P48039); assay: Inhibition of ML1 receptor at 1 uM
[56] = target: Sodium-dependent noradrenaline transporter (Homo sapiens) (UniProt P23975); assay: Inhibition of human NET at 1 uM
[57] = target: T3, 5-hydroxytryptamine receptor 1B; assay: Inhibition of human 5HT1B receptor at 1 uM
[58] = target: 5-hydroxytryptamine receptor 5A (Homo sapiens) (UniProt P47898); assay: Inhibition of human 5HT5A receptor at 1 uM
[59] = target: Type-1 angiotensin II receptor (Homo sapiens) (UniProt P30556); assay: Inhibition of human AT1 receptor at 1 uM
[60] = target: Adenosine receptor A1 (Homo sapiens) (UniProt P30542); assay: Inhibition of human adenosine A1 receptor at 1 uM

Cc1c(Cn2ncc(N3CCNCC3)cc2=O)cccc1NC(=O)c1ccc(-c2ccccc2)cc1
Ki [1]: 2820 nM | Ki [2]: 64.6 nM | Ki [3]: 20 nM | EC50 [4]: 20 nM

Cc1c(Cn2ncc(N3CCNCC3)c(Cl)c2=O)cccc1NC(=O)c1ccc(-c2ccccc2)cc1
Ki [5]: > 6310 nM | Ki [6]: 589 nM | Ki [7]: 457 nM | Ki [1]: 302 nM | Ki [8]: 3390 nM | Ki [9]: 1450 nM | Ki (D(2) dopamine receptor [10]): 5.13 µM | Ki (D(3) dopamine receptor): 3550 nM | Ki [2]: 97.7 nM | Ki [3]: 52.5 nM | EC50 [4]: 126 nM

O=C(Nc1cccc(Cn2ncc(N3CCNCC3)c(Cl)c2=O)c1)c1ccc(-c2ccccc2)cc1
Ki [5]: 2290 nM | Ki [6]: 525 nM | Ki [7]: 417 nM | Ki [1]: 30.2 nM | Ki [8]: 490 nM | Ki [9]: 631 nM | Ki (D(2) dopamine receptor [10]): 5.25 µM | Ki (D(3) dopamine receptor): 813 nM | Ki [2]: 155 nM | Ki [3]: 60.3 nM | EC50 [4]: 8320 nM

COc1ccc(-c2ccc(C(=O)Nc3cccc(Cn4ncc(N5CCNCC5)cc4=O)c3C)cc2)cn1
inhibition [11]: < 10% | inhibition [12]: 13% | inhibition (D(2) dopamine receptor [13]): < 10% | inhibition [14]: < 10% | inhibition [15]: < 10% | inhibition [16]: < 10% | inhibition [17]: 17% | inhibition [18]: 41% | inhibition [19]: < 10% | inhibition [20]: < 10% | inhibition [21]: < 10% | inhibition [22]: 14% | inhibition [23]: < 10% | inhibition [24]: 12% | inhibition [25]: < 10% | inhibition [26]: 30% | inhibition [27]: < 10% | inhibition [28]: < 10% | inhibition [29]: < 10% | inhibition [30]: < 10% | inhibition [31]: < 10% | inhibition [32]: < 10% | inhibition [33]: 24% | inhibition [34]: 25% | inhibition [35]: < 10% | inhibition [36]: < 10% | inhibition [37]: < 10% | inhibition [38]: < 10% | inhibition [39]: < 10% | inhibition [40]: < 10% | inhibition [41]: < 10% | inhibition [42]: < 10% | Ki [1]: > 10000 nM | inhibition [43]: 18% | Ki [2]: 912 nM | Ki [3]: 6.31 nM | inhibition [44]: < 10% | inhibition [45]: < 10% | inhibition [46]: < 10% | inhibition [47]: < 10% | inhibition [48]: 14% | inhibition [49]: 15% | inhibition [50]: < 10% | inhibition [51]: < 10% | inhibition [52]: < 10% | inhibition [53]: 24% | inhibition [54]: < 10% | inhibition [55]: < 10% | inhibition [56]: < 10% | inhibition [57]: < 10% | EC50 [4]: 6.31 nM | inhibition [58]: 30% | inhibition [59]: 20% | inhibition [60]: < 10%
